Active and inactive are the calls of the source. The rule behind the calls is not given here.
Tests used:
[1] = system: BT-474; test: Cytotoxicity against human BT474 cells assessed as reduction in cell viability at >5 uM after 24 hrs by celltiter glo assay; type: functional, cell-based
Method in brief: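 BT474 cells treated with compound; viability read by CellTiter-Glo luminescence 24 h after treatment.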

[2] = system: MCF7; test: Inhibition of KDM5 human MCF7 cells assessed as up-regulation of STING protein expression at 1 to 5 uM after 48 hrs by Western blot analysis relative to control; type: cell-based
Method in brief: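 MCF7 cells treated with compound or 0.1% DMSO for 30 or 48 h; total cell lysates analysed by Western blot with specific antibodies.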

[3] = system: MCF7; test: Inhibition of KDM5 human MCF7 cells assessed as up-regulation of MT1F mRNA expression at 1 to 5 uM after 48 hrs by RT-qPCR assay relative to control; type: cell-based
Method in brief: (§1)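 MCF7 cells treated with compound or DMSO for 48 h; target mRNA quantified by real-time RT-PCR; biological triplicates.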

[4] = system: BT-474; test: Growth inhibition of human BT474 cells at 0.11 to 3.5 uM after 12 days by IncuCyte live cell imaging method; type: functional, cell-based
Method in brief: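 BT474 cells grown with compound; percent confluence tracked by IncuCyte live-cell imaging every 4 h over 300 h.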

[5] = system: HEK-293T; test: Cytotoxicity against HEK293T cells assessed as cell killing at 5 to 10 uM after 24 hrs by bright-field microscopy; type: cell-based; settings: human
[6] = Drug uptake in human BT474 cells at 2.5 uM after 24 hrs by LC-MS/MS analysis; type: ADME, cell-based; settings: bt-474, 24 h
Method in brief: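 Compound incubated with BT474 cells for 24 h; cells lysed and compound level in the extract determined.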

[7] = system: MDA-MB-231; test: Cytotoxicity against human MDA-MB-231 cells assessed as cell killing at 5 to 10 uM after 24 hrs by bright-field microscopy; type: functional, cell-based
[8] = system: MCF7; test: Cytotoxicity against human MCF7 cells assessed as cell killing at 5 to 10 uM after 24 hrs by bright-field microscopy; type: functional, cell-based
[9] = system: MCF7; test: Inhibition of KDM5 human MCF7 cells assessed as up-regulation of MT1H mRNA expression at 1 to 5 uM after 48 hrs by RT-qPCR assay relative to control; type: cell-based; method in brief: as §1
[10] = Metabolic stability in human BT474 cell culture media assessed as parent compound remaining at 10 uM after 24 hrs by LC-MS/MS analysis; type: physicochemical; settings: read-out: Stability
[11] = system: MCF7; test: Inhibition of KDM5 human MCF7 cells assessed as up-regulation of STING mRNA expression at 1 to 5 uM after 48 hrs by RT-qPCR assay relative to control; type: cell-based; method in brief: as §1
[12] = Effective permeability of the compound at pH 7.4 by PAMPA; type: ADME; settings: read-out: Peff
Method in brief: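 PAMPA with a lipid/dodecane artificial membrane and pH 7.4 buffer in donor and acceptor wells. Compounds diluted from 10 mM DMSO stock to 0.05 mM final, 0.5% DMSO. Donor stirred during a 30 min permeation at room temperature. Donor and acceptor concentrations read by UV. Permeability given in 10−6 cm s−1: >100 high, 10–100 moderate, <10 low.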

[13] = biological target: Lysine-specific demethylase 5A (Homo sapiens, UniProt P29375); test: Inhibition of KDM5A in human BT474 cells assessed as effect on H3K4me3 methylation levels up to 5 uM after 48 hrs by immunocytochemistry
Chain of Lysine-specific demethylase 5A (P29375 whole entry): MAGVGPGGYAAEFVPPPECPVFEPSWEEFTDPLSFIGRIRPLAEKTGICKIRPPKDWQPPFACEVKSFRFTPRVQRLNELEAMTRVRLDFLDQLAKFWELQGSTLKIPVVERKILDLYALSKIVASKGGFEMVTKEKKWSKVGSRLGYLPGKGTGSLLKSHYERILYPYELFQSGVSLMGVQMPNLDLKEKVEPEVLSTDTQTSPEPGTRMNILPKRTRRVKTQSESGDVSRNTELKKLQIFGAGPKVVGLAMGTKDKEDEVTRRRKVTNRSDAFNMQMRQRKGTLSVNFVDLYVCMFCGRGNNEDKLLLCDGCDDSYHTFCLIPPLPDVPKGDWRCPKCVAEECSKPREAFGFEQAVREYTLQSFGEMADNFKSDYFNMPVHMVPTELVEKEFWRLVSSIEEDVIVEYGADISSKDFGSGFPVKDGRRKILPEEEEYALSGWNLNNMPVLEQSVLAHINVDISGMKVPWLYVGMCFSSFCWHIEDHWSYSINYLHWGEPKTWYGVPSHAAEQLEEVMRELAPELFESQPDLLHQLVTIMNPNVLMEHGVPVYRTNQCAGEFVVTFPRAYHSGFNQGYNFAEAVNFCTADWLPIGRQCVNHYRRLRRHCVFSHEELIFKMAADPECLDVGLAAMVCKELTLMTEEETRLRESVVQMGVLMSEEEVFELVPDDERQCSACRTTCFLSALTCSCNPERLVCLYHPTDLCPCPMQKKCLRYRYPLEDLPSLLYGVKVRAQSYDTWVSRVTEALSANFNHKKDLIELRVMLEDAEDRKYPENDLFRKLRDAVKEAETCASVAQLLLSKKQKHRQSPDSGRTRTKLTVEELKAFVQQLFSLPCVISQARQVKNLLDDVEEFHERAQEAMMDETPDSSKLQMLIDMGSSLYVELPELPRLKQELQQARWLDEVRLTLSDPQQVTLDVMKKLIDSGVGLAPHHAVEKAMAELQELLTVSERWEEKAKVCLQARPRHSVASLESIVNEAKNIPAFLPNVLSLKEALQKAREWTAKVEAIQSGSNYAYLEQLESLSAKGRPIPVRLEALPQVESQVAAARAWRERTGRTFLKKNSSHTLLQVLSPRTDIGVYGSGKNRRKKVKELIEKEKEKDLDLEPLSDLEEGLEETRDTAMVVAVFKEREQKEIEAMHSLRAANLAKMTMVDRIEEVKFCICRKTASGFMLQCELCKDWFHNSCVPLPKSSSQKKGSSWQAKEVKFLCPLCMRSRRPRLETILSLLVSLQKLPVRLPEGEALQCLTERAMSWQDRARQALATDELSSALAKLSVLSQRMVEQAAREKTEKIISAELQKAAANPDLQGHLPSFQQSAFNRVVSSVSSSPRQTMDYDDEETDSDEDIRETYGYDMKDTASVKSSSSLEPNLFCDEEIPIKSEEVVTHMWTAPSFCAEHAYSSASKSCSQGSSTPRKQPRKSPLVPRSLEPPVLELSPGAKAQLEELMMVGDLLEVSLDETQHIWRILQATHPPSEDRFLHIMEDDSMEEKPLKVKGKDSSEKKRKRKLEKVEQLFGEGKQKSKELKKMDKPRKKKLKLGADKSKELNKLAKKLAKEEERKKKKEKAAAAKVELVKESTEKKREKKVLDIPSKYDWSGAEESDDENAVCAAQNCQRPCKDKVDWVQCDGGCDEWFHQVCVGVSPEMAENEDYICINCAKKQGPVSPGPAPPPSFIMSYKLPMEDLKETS

SMILES: CC(C)OC(=O)c1ccnc2cc(C(OCCN3CCCCC3)c3cccc(NC(=O)/C=C/CN(C)C)c3)sc12 (stereo not drawn)
- Activity [1]: Active
- fold change (FC) [2]: < 2
- fold change (FC) [3]: < 2
- growth inhibition (GI) [4]: inactive
- Activity [5]: Toxic
- Drug uptake [6]: Active
- Activity [7]: Active
- Activity [8]: Active
- fold change (FC) [9]: < 2
- remaining at 24 h, 10 µM [10]: 80%
- fold change (FC) [11]: < 2
- Papp [12]: 71.4 ×10⁻⁶ cm/s
- inhibition [13]: inactive

— ChEMBL document CHEMBL4266040, “Structure-Based Engineering of Irreversible Inhibitors against Histone Lysine Demethylase KDM5A” (J Med Chem, 2018)
